APP 5'UTR act = activates APP 5'UTR luciferase reporter; SH-SY5Y APP 5'UTR luciferase reporter, luminescence; zero percent = DMSO vehicle wells; activation, % at 2 µM; 190,000 compounds, 1% hits; AID 1276;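 active = activation above a set limit, based on mean plus 3 SD of controls, cut at about 140% in these data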
STAT1 act-1 = increases IFN-gamma driven STAT1 reporter signal. activation (% of control), % at 5.5 µM. 200,000 compounds, 2.6% hits. NIH 3T3 STAT1-luciferase reporter, luminescence; 100% = IFN-gamma alone, no compound;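 active = activation above the screen-wide mean activation plus 3 SD, cut at about 130% in these data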
STAT3 act-1 = increases IL-6 driven STAT3 reporter signal | U3A cells, IL-6 STAT3-luciferase reporter, luminescence; 100% = signal with IL-6 EC80 alone | activation (% of control), % at 5.6 µM | 190,000 compounds, 0.91% hits | AID 871;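 active = activation above the screen-wide mean of compound activation plus 3 SD, cut at about 130% in these data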
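Assay system – human STAT1-deficient U3A cells with stable STAT3-luciferase reporter · Also added – IL-6 (33 ng/mL) · Schedule – compound 1 h, then IL-6 6 h at 37 °C · Technique – reporter luminescence signal · Evaluation – % activation versus median of IL-6-stimulated wells · Benchmarks – IL-6-only wells as 100% reference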
NF-kB neuron act = raises NF-kB expression in human neuronal cells. NF-kB reporter expression; hits give high values. fold change at 12.5 µM. 190,000 compounds, 1.6% hits; in the data active = fold change above about 3.3
STAT3 inh = reduces IL-6 driven STAT3 reporter signal; U3A cells, IL-6 STAT3-luciferase reporter, luminescence; host cell line lacks STAT1; inhibition, % at 5.5 µM; 190,000 compounds, 0.89% hits; AID 862;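 active = inhibition above the mean inhibition across all screened compounds plus 3 SD, cut at about 44% in these data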
STAT1 blocker = reduces IFN-gamma driven STAT1 reporter signal. inhibition, % at 5.5 µM. 200,000 compounds, 0.35% hits. NIH 3T3 STAT1-luciferase reporter, luminescence. AID 920;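 active = inhibition above a set limit, the mean inhibition across all tested compounds plus 3 SD, cut at about 34% in these data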
STAT3 act-2 = STAT3 activation, confirmation assay; shares compounds with STAT3 act-1; U3A STAT3-luciferase reporter, IL-6 potentiation, luminescence; U3A cells lack STAT1; 100 means same as IL-6 alone; potentiation (% of control), % at 5.7 µM; 1,200 compounds, 64% hits; AID 1267;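 active = percent activation of the STAT3 luciferase reporter above a set limit taken from the earlier primary screen, cut at about 130% in these data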
NFkB act STAT3ct = activates NF-kappaB, counter-screen to STAT3 activators. shares compounds with STAT3 act-1. human cells, NF-kappaB reporter activation. activation (% of control), % at 5.7 µM. 1,200 compounds, 11% hits; in the data active = activation above about 120%;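 also: reporter induced by TNF-alpha stimulation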
STAT1 act-2 = STAT1 activation in STAT3 activator counter-screen; shares compounds with STAT3 act-1; NIH 3T3 STAT1-luciferase reporter, IFN-gamma, luminescence; activation (% of control), % at 5.7 µM; 1,200 compounds, 13% hits;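 active = activation above the solvent-only control well mean plus 3 SD, set per screening run, cut at about 120% in these data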
Of the large screens only hits and unclear results are named; the others gave an inactive call (follow-up assays come after a bar, where shown). Most compounds without a hit are left out; they make up all but 4.9% or so of the library.

COc1ccccc1-n1cnc2sc(-c3ccccc3)cc2c1=O	none
O=C1CCCN1c1ccc(S(=O)(=O)Oc2cccc(Cl)c2)cc1[N+](=O)[O-]	none
CC(=O)N/N=C/c1ccc(OCCOc2ccc(Br)cc2)cc1	none
O=C(NCCC(=O)N1CCN(c2ncccn2)CC1)c1ccccc1	STAT3 act-1 139.5 | STAT3 act-2 inactive | NFkB act STAT3ct inactive | STAT1 act-2 inactive
Oc1c(-c2cc(-c3ccco3)[nH]n2)ccc2ccccc12	STAT3 act-1 164, NF-kB neuron act 8.7 | STAT3 act-2 166 | NFkB act STAT3ct 154 | STAT1 act-2 inactive
COc1ccc(C(=O)Cc2nnc(C)s2)cc1	none
Cc1ccc2c(C)c(C(=O)Nc3cccnc3)oc2c1	none
COc1cccc(NC(=S)N2CCN(c3ccccn3)CC2)c1	none
CCC(=O)Oc1ccc(NC(=O)c2ccco2)cc1	none
Cn1cc(Br)c(C(=O)Nc2nccs2)n1	none
O=c1c2ccccc2ncn1Cc1ccco1	STAT3 act-1 147.3 | STAT3 act-2 144.8 | NFkB act STAT3ct inactive | STAT1 act-2 inactive
CCOC(=O)c1c(C)oc2c1cc(O)c1ccccc12	APP 5'UTR act 171.7, STAT3 act-1 144.6, NF-kB neuron act 3.31 | STAT3 act-2 151.7 | NFkB act STAT3ct inactive | STAT1 act-2 inactive
Cc1cccc(/C=N/NC(=O)C(C)Nc2cccc3ccccc23)n1 (stereo not drawn)	STAT3 act-1 164 | STAT3 act-2 139 | NFkB act STAT3ct inactive | STAT1 act-2 inactive
O=C(NCc1ccc2c(c1)OCO2)c1cnc2ccccn2c1=O	none
Cc1nc(CN2CCN(Cc3nc(C(c4ccccc4)c4ccccc4)no3)CC2)cs1	none
COc1ccccc1-c1nnc(SCC(=O)O)n1C	STAT3 act-1 163.9 | STAT3 act-2 153.1 | NFkB act STAT3ct inactive | STAT1 act-2 inactive
COc1ccc(NC(=S)Nc2cccc(S(=O)(=O)N3CCCCC3)c2)cc1	none
COc1cc(OC)cc(-c2cc(NC(C)=O)n[nH]2)c1	none
O=C(Cc1cscn1)c1ccc(O)cc1O	STAT3 act-1 146.4 | STAT3 act-2 inactive | NFkB act STAT3ct inactive | STAT1 act-2 inactive
COc1ccc(S(=O)(=O)N2Cc3ccccc3CC2C(=O)Nc2nccs2)cc1 (stereo not drawn)	APP 5'UTR act 180.1, STAT3 act-1 139.9 | STAT3 act-2 inactive | NFkB act STAT3ct inactive | STAT1 act-2 inactive
O=C(COC(=O)c1cccc(S(=O)(=O)N2CCCC2)c1)NCc1ccccc1	none
COc1cccc(CN2CCN(Cc3cccc4nonc34)CC2CCO)c1 (stereo not drawn)	none
O=C(Nc1ccc2c(c1)OCO2)C1CCCCN1S(=O)(=O)c1ccccc1 (stereo not drawn)	none
COc1cccc2cc3c(=O)n(-c4ccccc4)nc-3oc12	STAT3 act-1 140.8 | STAT3 act-2 inactive | NFkB act STAT3ct inactive | STAT1 act-2 inactive
O=[N+]([O-])c1ccc(Cl)c(/C=N/N2CCN(c3ccccc3)CC2)c1	STAT3 act-1 145 | STAT3 act-2 135 | NFkB act STAT3ct inactive | STAT1 act-2 inactive
O=C(Nc1cccc([N+](=O)[O-])c1)c1ccncc1	none
COc1cc(/C=N/NC(N)=S)ccc1OCC(=O)Nc1ccc(C)cc1	STAT3 act-1 153.7 | STAT3 act-2 inactive | NFkB act STAT3ct inactive | STAT1 act-2 inactive
Clc1nnc(N/N=C/c2ccccc2)c2ccccc12	STAT3 act-1 159 | STAT3 act-2 163 | NFkB act STAT3ct 124 | STAT1 act-2 163
CC(Oc1ccc(F)cc1)C(=O)Nc1ccc2ccccc2c1 (stereo not drawn)	STAT3 act-1 139.2 (no result: APP 5'UTR act) | STAT3 act-2 135.8 | NFkB act STAT3ct inactive | STAT1 act-2 inactive
Cc1cccc(C2c3[nH]c4ccccc4c3CCN2C(=O)Cc2n[nH]c(C)n2)n1 (stereo not drawn)	STAT3 act-1 137 | STAT3 act-2 139 | NFkB act STAT3ct inactive | STAT1 act-2 inactive
Cc1cc(Cl)ccc1OCC(=O)NN1C(=O)C2C3C=CC(C3)C2C1=O (stereo not drawn)	none
N#CC1=C2N=C(N)c3ccccc3N2C2=C(C(=O)CCC2)C1c1ccc(Cl)cc1 (stereo not drawn)	STAT3 act-1 183 | STAT3 act-2 149 | NFkB act STAT3ct inactive | STAT1 act-2 inactive
CSc1ccccc1NC(=O)C1CC(c2ccccc2O)=NO1 (stereo not drawn)	STAT3 act-1 137 | STAT3 act-2 inactive | NFkB act STAT3ct inactive | STAT1 act-2 inactive
COc1ccc(-c2csc(NC(=O)CSc3nc(SC)ns3)n2)cc1	STAT3 act-1 137 | STAT3 act-2 140 | NFkB act STAT3ct inactive | STAT1 act-2 inactive
Cc1ccc(C(=O)Oc2ccccc2N2C(=O)C3C4CCC(C4)C3C2=O)cc1 (stereo not drawn)	none
Cc1ccc(C(=O)N2CCN3C(=O)c4ccccc4C23c2ccccc2)cc1 (stereo not drawn)	STAT3 act-1 159 | STAT3 act-2 inactive | NFkB act STAT3ct inactive | STAT1 act-2 inactive
Cc1cccc(C2c3[nH]c4ccccc4c3CCN2Cc2ccc(C)s2)n1 (stereo not drawn)	STAT3 act-1 142 | STAT3 act-2 inactive | NFkB act STAT3ct inactive | STAT1 act-2 inactive
CCO[C@H]1OC(C(=O)N2CCCCCCC2)=C[C@@H](c2ccccc2)[C@@H]1CCCO	none (no result: STAT3 act-1, STAT3 inh)
COCCNC(=S)N/N=C(\C)c1ccc(-n2ccnc2)cc1	none
CCOCCCNC(=O)C(NC(=O)Cc1c[nH]c2ccccc12)c1ccccc1 (stereo not drawn)	STAT3 act-1 144.2 | STAT3 act-2 135.4 | NFkB act STAT3ct inactive | STAT1 act-2 inactive
COC(=O)c1cc2c(C)nn(-c3ccccc3)c2s1	STAT3 act-1 158 | STAT3 act-2 139 | NFkB act STAT3ct inactive | STAT1 act-2 inactive
NS(=O)(=O)c1ccc(O)c(N2C(=O)c3cccc4c(C(=O)c5ccccc5)ccc(c34)C2=O)c1	none
Cc1ccccc1-c1cc(-c2ccccc2O)on1	APP 5'UTR act 197.3, STAT3 act-1 167.7, NF-kB neuron act 9.67 | STAT3 act-2 184.0 | NFkB act STAT3ct inactive | STAT1 act-2 inactive
Cn1c(O)c(N=Nc2ccc(F)cc2)c2ccccc21	STAT3 act-1 152.3 | STAT3 act-2 165.2 | NFkB act STAT3ct inactive | STAT1 act-2 inactive
O=C1c2cccc3cccc(c23)C(=O)N1c1ccncc1	none
CC(C(=O)N1CCc2ccccc21)n1cccc1 (stereo not drawn)	none

Assay outcomes (PubChem BioAssay)
